Measurements from ChEMBL document CHEMBL4689842, “EUbOPEN Chemogenomics Library wave 1” (2021).

System: U2OS
Assay: Multiplex assay against U2OS
Format: toxicity, cell-based
Conditions: human
Outline: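 Compound was added to live cells that had been stained at seeding with Hoechst33342, BioTracker Green Microtubule Cytoskeleton Dye, MitoTracker Red and Annexin V Alexa Fluor 680, and imaging followed on a CQ1 microscope at 37°C and 5% CO2. CellPathfinder machine-learning gating divided cells into Hoechst high-intensity objects or normal cells, normal cells into healthy, pyknosed or fragmented nuclei, and pyknosed cells into mitotic or apoptotic. Tubulin, mitochondrial-mass and membrane-permeability phenotypes are per cents of healthy-nucleus cells.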

[1] = 12 h, 1 µM, compound concentration 1 uM, replicate 1
[2] = 12 h, 1 µM, compound concentration 1 uM, replicate 2
[3] = 12 h, 10 µM, compound concentration 10 uM, replicate 1
[4] = 12 h, 10 µM, compound concentration 10 uM, replicate 2
[5] = 24 h, 1 µM, compound concentration 1 uM, replicate 1
[6] = 24 h, 1 µM, compound concentration 1 uM, replicate 2
[7] = 24 h, 10 µM, compound concentration 10 uM, replicate 1
[8] = 24 h, 10 µM, compound concentration 10 uM, replicate 2
[9] = 48 h, 1 µM, compound concentration 1 uM, replicate 1
[10] = 48 h, 1 µM, compound concentration 1 uM, replicate 2
[11] = 48 h, 10 µM, compound concentration 10 uM, replicate 1
[12] = 48 h, 10 µM, compound concentration 10 uM, replicate 2

CN(c1cc(C(F)(F)F)nc(OCCC(=O)O)n1)c1cccc2c1CCC2
Population Apoptotic (%) [1]: 33%
Population Fragmented Nuclei (%) [1]: 24%
Population Healthy Nuclei (%) [1]: 64%
Population Hoechst High Intensity Objects (%) [1]: 11%
Population Membrane Permeable-Phenotype (%) [1]: 8%
Population Mitochondria Different-Phenotype (%) [1]: 12%
Population Mitotic Cells (%) [1]: 66%
Population Normal (%) [1]: 88%
Population Pyknosed Nuclei (%) [1]: 11%
Population Tubulin-Different-Phenotype (%) [1]: 10%
Total Cell Count [1]: 191
Population Apoptotic (%) [2]: 0%
Population Fragmented Nuclei (%) [2]: 9%
Population Healthy Nuclei (%) [2]: 80%
Population Hoechst High Intensity Objects (%) [2]: 12%
Population Membrane Permeable-Phenotype (%) [2]: 4%
Population Mitochondria Different-Phenotype (%) [2]: 20%
Population Mitotic Cells (%) [2]: 100%
Population Normal (%) [2]: 87%
Population Pyknosed Nuclei (%) [2]: 9%
Population Tubulin-Different-Phenotype (%) [2]: 28%
Total Cell Count [2]: 65
Population Apoptotic (%) [3]: 23%
Population Fragmented Nuclei (%) [3]: 11%
Population Healthy Nuclei (%) [3]: 77%
Population Hoechst High Intensity Objects (%) [3]: 5%
Population Membrane Permeable-Phenotype (%) [3]: 9%
Population Mitochondria Different-Phenotype (%) [3]: 13%
Population Mitotic Cells (%) [3]: 76%
Population Normal (%) [3]: 94%
Population Pyknosed Nuclei (%) [3]: 11%
Population Tubulin-Different-Phenotype (%) [3]: 15%
Total Cell Count [3]: 149
Population Apoptotic (%) [4]: 0%
Population Fragmented Nuclei (%) [4]: 13%
Population Healthy Nuclei (%) [4]: 86%
Population Hoechst High Intensity Objects (%) [4]: 14%
Population Membrane Permeable-Phenotype (%) [4]: 4%
Population Mitochondria Different-Phenotype (%) [4]: 10%
Population Mitotic Cells (%) [4]: 0%
Population Normal (%) [4]: 85%
Population Pyknosed Nuclei (%) [4]: 0%
Population Tubulin-Different-Phenotype (%) [4]: 30%
Total Cell Count [4]: 71
Population Apoptotic (%) [5]: 40%
Population Fragmented Nuclei (%) [5]: 16%
Population Healthy Nuclei (%) [5]: 77%
Population Hoechst High Intensity Objects (%) [5]: 7%
Population Membrane Permeable-Phenotype (%) [5]: 6%
Population Mitochondria Different-Phenotype (%) [5]: 10%
Population Mitotic Cells (%) [5]: 60%
Population Normal (%) [5]: 92%
Population Pyknosed Nuclei (%) [5]: 6%
Population Tubulin-Different-Phenotype (%) [5]: 5%
Total Cell Count [5]: 200
Population Apoptotic (%) [6]: 0%
Population Fragmented Nuclei (%) [6]: 4%
Population Healthy Nuclei (%) [6]: 95%
Population Hoechst High Intensity Objects (%) [6]: 8%
Population Membrane Permeable-Phenotype (%) [6]: 2%
Population Mitochondria Different-Phenotype (%) [6]: 13%
Population Mitotic Cells (%) [6]: 0%
Population Normal (%) [6]: 91%
Population Pyknosed Nuclei (%) [6]: 0%
Population Tubulin-Different-Phenotype (%) [6]: 30%
Total Cell Count [6]: 68
Population Apoptotic (%) [7]: 52%
Population Fragmented Nuclei (%) [7]: 8%
Population Healthy Nuclei (%) [7]: 84%
Population Hoechst High Intensity Objects (%) [7]: 3%
Population Membrane Permeable-Phenotype (%) [7]: 5%
Population Mitochondria Different-Phenotype (%) [7]: 10%
Population Mitotic Cells (%) [7]: 47%
Population Normal (%) [7]: 96%
Population Pyknosed Nuclei (%) [7]: 7%
Population Tubulin-Different-Phenotype (%) [7]: 14%
Total Cell Count [7]: 176
Population Apoptotic (%) [8]: 0%
Population Fragmented Nuclei (%) [8]: 13%
Population Healthy Nuclei (%) [8]: 81%
Population Hoechst High Intensity Objects (%) [8]: 13%
Population Membrane Permeable-Phenotype (%) [8]: 3%
Population Mitochondria Different-Phenotype (%) [8]: 13%
Population Mitotic Cells (%) [8]: 100%
Population Normal (%) [8]: 86%
Population Pyknosed Nuclei (%) [8]: 5%
Population Tubulin-Different-Phenotype (%) [8]: 44%
Total Cell Count [8]: 79
Population Apoptotic (%) [9]: 43%
Population Fragmented Nuclei (%) [9]: 7%
Population Healthy Nuclei (%) [9]: 86%
Population Hoechst High Intensity Objects (%) [9]: 5%
Population Membrane Permeable-Phenotype (%) [9]: 4%
Population Mitotic Cells (%) [9]: 56%
Population Normal (%) [9]: 94%
Population Pyknosed Nuclei (%) [9]: 6%
Population Tubulin-Different-Phenotype (%) [9]: 8%
Total Cell Count [9]: 200
Population Apoptotic (%) [10]: 40%
Population Fragmented Nuclei (%) [10]: 6%
Population Healthy Nuclei (%) [10]: 88%
Population Hoechst High Intensity Objects (%) [10]: 6%
Population Membrane Permeable-Phenotype (%) [10]: 5%
Population Mitochondria Different-Phenotype (%) [10]: 15%
Population Mitotic Cells (%) [10]: 60%
Population Normal (%) [10]: 93%
Population Pyknosed Nuclei (%) [10]: 4%
Population Tubulin-Different-Phenotype (%) [10]: 24%
Total Cell Count [10]: 81
Population Apoptotic (%) [11]: 50%
Population Fragmented Nuclei (%) [11]: 5%
Population Healthy Nuclei (%) [11]: 89%
Population Hoechst High Intensity Objects (%) [11]: 2%
Population Membrane Permeable-Phenotype (%) [11]: 2%
Population Mitochondria Different-Phenotype (%) [11]: 9%
Population Mitotic Cells (%) [11]: 50%
Population Normal (%) [11]: 97%
Population Pyknosed Nuclei (%) [11]: 4%
Population Tubulin-Different-Phenotype (%) [11]: 15%
Total Cell Count [11]: 251
Population Apoptotic (%) [12]: 20%
Population Fragmented Nuclei (%) [12]: 8%
Population Healthy Nuclei (%) [12]: 87%
Population Hoechst High Intensity Objects (%) [12]: 6%
Population Membrane Permeable-Phenotype (%) [12]: 1%
Population Mitochondria Different-Phenotype (%) [12]: 6%
Population Mitotic Cells (%) [12]: 80%
Population Normal (%) [12]: 93%
Population Pyknosed Nuclei (%) [12]: 3%
Population Tubulin-Different-Phenotype (%) [12]: 38%
Total Cell Count [12]: 113
